“Also recorded” adds a separate entry of the source.
Columns and labels:
GC signaling [1] = test: GRIZLY assay: bioluminescence of single GRE:Luc transgenic zebrafish larvae; format: in vivo; conditions: for inhibition of dexamethasone-induced relative reporter activity: in presence of 5 μM dexamethasone; for relative reporter (luciferase) activity in response to treatment: 5 dpf, compound added to the water
Outline: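 Single 4 dpf transgenic larvae were placed one per well in E3 medium with 0.5 mM luciferin and dosed via the water at 5 dpf. The antagonist was given with 5 μM DEX; organotins with 5 μM DEX for 24 h; salt stress was 250 mM NaCl. Plates were sealed and read at 28 °C. Larval n was 48 for dose–response and 22 for salt. Tests were non-parametric, with EC50/IC50 from non-linear regression.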

GC signaling [2] = test: AB.9 GRE:Luc cell reporter bioluminescence assay; format: cell-based, zebrafish; conditions: AB.9 GRE:Luc cells; for inhibition of dexamethasone-induced relative reporter activity: co-treated with 10 nM DEX (Figure 2 legend: 5 nM)
Outline: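 AB.9 GRE:Luc cells were seeded at 35,000 cells/well one day ahead and held at 28 °C. Medium was then swapped for phenol-red-free L-15 with 0.5 mM luciferin before compound addition. Organotin runs used DEX in 17% (v/v) charcoal-treated FCS with TBT or DBT at 30–500 nM. Plates were sealed and read for 24 h at 28 °C. Analysis used one-way ANOVA with Dunnett's posttest; IC50 came from non-linear regression.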

GC signaling [3] = test: Pilot chemical screen of FDA approved drug library, GRE:Luc larvae; format: in vivo, zebrafish; conditions: 48 h; for retest for activation of GC signaling: GRE:Luc larvae, at least 2 concentrations; for primary screen hit (activation of GC signaling): larvae, 4 μg/mL in 0.3% DMSO, robust z-score cutoff 1.49
Outline: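 Single 5 dpf GRE:Luc larvae in luciferin-E3 were exposed to library compounds at a final 4 μg/mL in 0.3% DMSO (prediluted to 40 μg/mL in 3% DMSO), with 5–11 replicates per compound. Each plate held 8 DEX (10 μM) and 8 DMSO controls; reading lasted 48 h. Hits were called from log-transformed AUCs, robust z-scored, above a cutoff of 1.49 chosen by ROC/Youden index. Retests used a second supplier and ≥2 concentrations.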

GC signaling [4] = test: Pilot chemical screen of FDA approved drug library, AB.9 GRE:Luc cells; format: cell-based, zebrafish; conditions: 48 h; for retest for activation of GC signaling: at least 2 concentrations; for primary screen hit (activation of GC signaling): 4 μg/mL in 0.3% DMSO, robust z-score cutoff 12.3
Outline: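 GRE:Luc AB.9 cells in luciferin-L-15 received library compounds prediluted to 40 μg/mL in 3% DMSO, giving a final 4 μg/mL in 0.3% DMSO. There were 3 replica plates, each with 8 DEX (10 μM) and 8 DMSO controls, read for 48 h. Log-transformed trapezoidal AUCs were robust z-scored, with a cutoff of 12.3 set by ROC/Youden index. Retests used a second supplier, the same setup and ≥2 concentrations.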

[5] = test system: endogenous cortisol levels; test: Cortisol-ELISA of larval extracts; format: in vivo, zebrafish; conditions: after 20 min
Outline: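 Osmotic stress was induced in 5 dpf larvae with 250 mM NaCl, and endogenous cortisol was followed over time after exposure (n = 5).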

Luciferase expression = test: Whole mount immunohistochemistry with anti-luciferase antibody in GRE:Luc larvae; format: in vivo, zebrafish; conditions: 5 dpf larvae, 40 μM, 8 h

SMILES: CCC[CH2][Sn]([CH2]CCC)[CH2]CCC [TBT, tributyltin]
- lowest concentration inhibiting GC signaling in GRE:Luc larvae (GC signaling [1]; GRE:Luc larvae, 5 μM dexamethasone, measured for 24 h, p ≤ 0.05): 20 nM
- inhibition of dexamethasone-induced relative reporter activity (GC signaling [1]; GRE:Luc larvae): effective in inhibiting GC signaling
- inhibition of dexamethasone-induced relative reporter activity (GC signaling [2]): indistinguishable from cells treated with DEX alone

SMILES: CC(=O)[C@H]1CC[C@H]2[C@@H]3CC=C4C[C@@H](O)CC[C@]4(C)[C@H]3CC[C@]12C [pregnenolone]
- retest for activation of GC signaling (GC signaling [3]): confirmed to activate the GC signaling pathway in vivo
- primary screen hit (activation of GC signaling) (GC signaling [3]): scored as primary screen hits
- retest for activation of GC signaling (GC signaling [4]): did not activate the GC pathway
- cortisol levels in the larvae after treatment [5]: significantly increased cortisol levels
- cortisol levels in the larvae after treatment ([5]; listed as Pregnenolone): increase in cortisol (hydrocortisone) levels

SMILES: CC#C[C@]1(O)CC[C@H]2[C@@H]3CCC4=CC(=O)CCC4=C3[C@@H](c3ccc(N(C)C)cc3)C[C@@]21C [mifepristone]
- inhibition of dexamethasone-induced relative reporter activity (GC signaling [1]; GRE:Luc larvae): blocked the response of the reporter to DEX treatment
- inhibition of dexamethasone-induced relative reporter activity (GC signaling [2]): blocked the response of the reporter to DEX treatment

SMILES: C[C@]12C[C@H](O)[C@H]3[C@@H](CCC4=CC(=O)CC[C@@]43C)[C@@H]1CC[C@@H]2C(=O)CO [corticosterone]
- retest for activation of GC signaling (GC signaling [3]): unable to do so at all concentrations tested
- primary screen hit (activation of GC signaling) (GC signaling [3]): not retained in the primary screen
- retest for activation of GC signaling (GC signaling [4]): able to activate the GC signaling pathway

SMILES: C[C@@H]1C[C@H]2[C@@H]3CCC4=CC(=O)C=C[C@]4(C)[C@@]3(F)[C@@H](O)C[C@]2(C)[C@@]1(O)C(=O)CO [dexamethasone]
- induction of reporter activity at 1 dpf (GC signaling [1]; 20 μM DEX, 1 dpf, 9 h after start of treatment): low-level yet non-significant induction
- relative reporter (luciferase) activity in response to treatment (GC signaling [1]; GRE:Luc larvae): increase in relative luciferase activity
- relative reporter (luciferase) activity in response to treatment (GC signaling [1]; GRE:Luc larvae, listed as DEX): responded in a dose-dependent manner

SMILES: C[C@]12C=CC(=O)C=C1CC[C@@H]1[C@@H]2C(=O)C[C@@]2(C)[C@H]1CC[C@]2(O)C(=O)CO [prednisone]
- retest for activation of GC signaling (GC signaling [3]): unable to do so at all concentrations tested
- primary screen hit (activation of GC signaling) (GC signaling [3]): not retained in the primary screen
- primary screen hit (activation of GC signaling) (GC signaling [4]): being the exception
- retest for activation of GC signaling (GC signaling [4]): weak activation of GC signaling only at the highest concentration tested

SMILES: C[C@H]1C[C@H]2[C@@H]3CCC4=CC(=O)C=C[C@]4(C)[C@@]3(F)[C@@H](O)C[C@]2(C)[C@@]1(O)C(=O)CO [betamethasone]
- fluorescence intensity of luciferase immunohistochemistry (Luciferase expression): significant (p = 0.0115, n = 10) increase

SMILES: CCC[CH2][Sn]([Cl])([Cl])[CH2]CCC [DBT, dibutyltin dichloride]
- inhibition of dexamethasone-induced relative reporter activity (GC signaling [1]; GRE:Luc larvae): did not show statistically significant attenuation of GC signaling
- inhibition of dexamethasone-induced relative reporter activity (GC signaling [2]): significantly reduced by treatment with 250 and 500 nM DBT; also recorded: statistically significant inhibition of bioluminescence at higher concentrations

SMILES: Nc1c2c(nc3ccccc13)CCCC2O (stereo not drawn) [hydroxytacrine]
- primary screen hit (activation of GC signaling) (GC signaling [4]): false positive hits
- retest for activation of GC signaling (GC signaling [4]): could not be confirmed during the rescreen

SMILES: C=C1C[C@H]2[C@@H]3C=C(C)C4=CC(=O)CC[C@]4(C)[C@H]3CC[C@]2(C)[C@@]1(OC(C)=O)C(C)=O [melengestrol acetate]
- retest for activation of GC signaling (GC signaling [3]): dose-dependently activate GC signaling
- primary screen hit (activation of GC signaling) (GC signaling [3]): missed

SMILES: NCCC(O)(P(=O)(O)O)P(=O)(O)O [pamidronic acid]
- primary screen hit (activation of GC signaling) (GC signaling [4]): false positive hits
- retest for activation of GC signaling (GC signaling [4]): could not be confirmed during the rescreen

SMILES: CC(=O)S[C@@H]1CC2=CC(=O)CC[C@]2(C)[C@H]2CC[C@@]3(C)[C@@H](CC[C@@]34CCC(=O)O4)[C@H]12 [spironolactone]
- primary screen hit (activation of GC signaling) (GC signaling [3]): scored as primary screen hits

SMILES: C[C@]12CCC(=O)C=C1CC[C@@H]1[C@@H]2[C@@H](O)C[C@]2(C=O)[C@@H](C(=O)CO)CC[C@@H]12 [aldosterone]
- relative reporter (luciferase) activity in response to treatment (GC signaling [1]; GRE:Luc larvae): did not respond
- relative reporter activity in response to treatment (GC signaling [2]): did not respond

SMILES: C[C@]12CCC(=O)C=C1CC[C@@H]1[C@@H]2[C@@H](O)C[C@@]2(C)[C@H]1CC[C@]2(O)C(=O)CO [cortisol, hydrocortisone]
- relative reporter (luciferase) activity in response to treatment (GC signaling [1]; GRE:Luc larvae): responded in a dose-dependent manner
